Measurements from ChEMBL document CHEMBL1629507, “Small molecule inhibitors of hantavirus infection” (Bioorg Med Chem Lett, 2010).
Where a SMILES comes first, the peptide text is derived from it. The star is where a group is joined. Tos = Cc1ccc(S(=O)(=O)*)cc1

These compounds were tested against Integrin alpha-V/beta-3 (Homo sapiens) (UniProt P05106+P06756) (assay: Inhibition of human alphaVbeta3 receptor expressed in african green monkey Vero E6 cells assessed as inhibition of SNV infection in cells at 1 uM by immunofluorescent assay).
Type: cell-based
Method in brief: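 Vero E6 cells (10^4/well, duplicate wells) were grown 24 h at 37 °C in MEM with 2.5% FBS. They were pretreated 1 h at 37 °C with small molecules (1 µM) or cyclic peptides (2 mM, in PBS pH 7.4). SNV strain SN77734 (500–1,000 FFU/ml) was then added for 1 h, then washed out. After 24–36 h, cells were fixed and stained with anti-SNV N plus FITC antibody, and foci counted. % inhibition is relative to untreated cells, normalized to ReoPro 80 µg/ml set as 80%; at least 4 replicates.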
`O=C(NCCc1ccc(Cl)cc1)C1CCCN(c2ncnc3onc(-c4ccc(F)cc4)c23)C1` (configuration not stated) gave an inhibition of 14.5%. Compound `Cc1cc(C)cc(-n2c(=O)c3sccc3n(CC(=O)N3CCN(c4ccccc4)CC3)c2=O)c1` has an inhibition of 2.2%. Compound `CC(C)c1ccc(S(=O)(=O)c2nnn3c2nc(NC(C)c2ccccc2)c2sccc23)cc1` (configuration not stated) has an inhibition of 8%. `COc1ccc(Cl)cc1NC(=O)C(Cc1ccccc1)NS(=O)(=O)c1cccc2cccnc12` (configuration not stated) was tested, and the inhibition was 8%. In the case of `CCN(CCNC(=O)C(Cc1ccccc1)NS(=O)(=O)c1cccc2nsnc12)c1ccccc1` (configuration not stated), the inhibition is reported as 8%. In the case of `Cc1cccc(CN2C(=O)c3ccccc3Sc3ccc(C(=O)NCc4cccs4)cc32)c1`, the inhibition is reported as 8.3%. Compound `Cc1ccc(Cl)cc1NC(=O)C(Cc1ccccc1)NS(=O)(=O)c1cccc2nsnc12` (configuration not stated) has an inhibition of 3.2%. `N#Cc1ccccc1OCC(=O)N/N=C/c1cc(Br)ccc1OC(=O)c1ccccc1` was tested, and the inhibition was 15%. Compound `COc1ccccc1CNC(=O)C(Cc1ccccc1)NS(=O)(=O)c1cccc2nsnc12` (configuration not stated) has an inhibition of 4.8%. Work on `Cc1ccc(S(=O)(=O)NC(Cc2ccccc2)C(=O)NC(CCCNC(=N)N)C(=O)O)cc1` (stereo not drawn) (Tos-Phe-Arg-OH; configuration not given here) yielded an inhibition of 0%. Compound `Cc1cccc(C)c1NC(=S)N/N=C\c1cn(C)c2ccc(S(=O)(=O)N3CCOCC3)cc12` has an inhibition of 0%. `O=C(NC(C(=O)N/N=C/c1ccco1)c1nnc(O)c2ccccc12)c1ccccc1` (configuration not stated) gave an inhibition of 33%. `NS(=O)(=O)c1ccc(CCNC(=O)C(Cc2ccccc2)NS(=O)(=O)c2cccc3nsnc23)cc1` (configuration not stated) gave an inhibition of 9.6%. `COc1ccc(CNC(=O)c2ccc3c(c2)N(Cc2ccccc2)C(=O)c2ccccc2S3)cc1` gave an inhibition of 22%. `COc1ccc(OC)c(CNC(=O)C2CCCN(c3ncnc4onc(-c5ccc(F)cc5)c34)C2)c1` (configuration not stated) showed an inhibition of 28%. Compound `COc1ccccc1C1CC(c2c(O)[nH]c(=O)n(CCc3ccccc3)c2=O)=Nc2ccccc2S1` (configuration not stated) has an inhibition of 18%. For `COc1cccc(CNC(=O)C(Cc2ccccc2)NS(=O)(=O)c2cccc3cccnc23)c1` (configuration not stated), the inhibition was 0.8%. In the case of `COc1ccc([N+](=O)[O-])cc1NC(=O)C(Cc1ccccc1)NS(=O)(=O)c1cccc2nsnc12` (configuration not stated), the inhibition is reported as 8%. For `COc1cccc(C(CC(=O)NCCCN2CCOCC2)NS(=O)(=O)c2ccc(C)cc2)c1OC` (configuration not stated), the inhibition was 0%. `COc1ccccc1CNC(=O)C(Cc1ccccc1)NS(=O)(=O)c1cccc2cccnc12` (configuration not stated) showed an inhibition of 9.6%. Compound `O=S(=O)(c1cccc2cccnc12)N1CCN(Cc2ccc3c(c2)OCO3)CC1` has an inhibition of 0%. `O=C(NC(Cc1c[nH]c2ccccc12)C(=O)OCC(=O)c1ccc(Cl)cc1)Oc1ccccc1` (configuration not stated) was tested, and the inhibition was 29%. For `COc1ccccc1NC(=O)C(Cc1ccccc1)NS(=O)(=O)c1cccc2cccnc12` (configuration not stated), the inhibition was 19.3%. `Cc1ccc(S(=O)(=O)NC(CC(=O)NCc2cccnc2)c2ccco2)cc1` (configuration not stated) was tested, and the inhibition was 7%. Compound `O=C(NCc1ccccc1)C(Cc1ccccc1)NS(=O)(=O)c1cccc2nsnc12` (configuration not stated) has an inhibition of 3.2%. `O=C(CSc1nc2ccsc2c(=O)n1-c1ccc(Cl)cc1)NCCc1ccc(Cl)cc1` was tested, and the inhibition was 11.4%. Compound `O=C(NCc1ccc(Cl)cc1)C(Cc1ccccc1)NS(=O)(=O)c1cccc2cccnc12` (configuration not stated) has an inhibition of 9.1%. With `COc1ccc(OC)c(CNC(=O)C2CCCN(c3ncnc4onc(C)c34)C2)c1` (configuration not stated) the inhibition was 0%. For `NS(=O)(=O)c1ccc(CCNC(=O)C(NS(=O)(=O)c2cccc3nsnc23)c2ccccc2)cc1` (configuration not stated), the inhibition was 6%. `COc1ccc(CCNC(=O)C(Cc2ccccc2)NS(=O)(=O)c2ccc(Br)cc2)cc1OC` (configuration not stated) gave an inhibition of 14%. Compound `COc1ccc(C(CC(=O)NCCN2CCOCC2)NS(=O)(=O)c2ccc(Cl)cc2)cc1` (configuration not stated) has an inhibition of 0%. `O=C(CSc1nc2ccccc2n1S(=O)(=O)c1ccc(Cl)cc1)NCCc1ccccc1` gave an inhibition of 13.6%. `O=C(NC1CCCCCC1)C(Cc1ccccc1)NS(=O)(=O)c1cccc2nsnc12` (configuration not stated) gave an inhibition of 0%. Work on `O=C(Nc1ccccc1)C(Cc1ccccc1)NS(=O)(=O)c1cccc2cccnc12` (configuration not stated) yielded an inhibition of 0%. `Cc1cccc(CN2C(=O)c3ccccc3Sc3ccc(C(=O)NCc4ccco4)cc32)c1` showed an inhibition of 26%. `N#Cc1ccccc1Cn1c(=O)n(CCC(=O)NCc2ccc3c(c2)OCO3)c(=O)c2ccccc21` was tested, and the inhibition was 1%. Work on `O=C(CSc1nc2nccnc2c(=O)n1Cc1cccs1)NCCc1ccccc1` yielded an inhibition of 6%.
